Screening data (PubChem BioAssay)
The sample as a whole holds a higher share of hits than the screen did.
T cruzi inh: inhibitors of intracellular T. cruzi growth, primary screen, luminescence, NIH3T3 host cells | inhibition, % (no concentration beside the values) | T. cruzi beta-gal in NIH3T3, 90 h | actives 1.4% (n = 300,000);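 active = mean inhibition across valid replicates above about 55%, limit read from the data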;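 also: signal also drops with host cell toxicity which is not excluded here; higher percent means less beta-gal luminescence so fewer parasites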
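System: mouse NIH/3T3 fibroblasts infected with β-gal-expressing T. cruzi Tulahuen C4 / Input: NIH/3T3 cells, 5,000 per well / Buffer or medium: Low-serum DMEM with 2% FBS / Probe or stimulus: 5000 reporter trypomastigotes per well / Schedule: ≥90 h infection period, 3 h prior cell attachment / Measured by: GalScreen luminescence, 60 min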
L major viab: Leishmania major promastigote growth inhibition, primary screen. Leishmania major promastigotes, resazurin fluorescence viability. inhibition, % at 10 µM. AID 1063, 2008. actives 9% (n = 200,000); in the data active = inhibition above about 50%;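 also: promastigotes grown with compound for 44 hours at 28 °C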
DTT redox prof: compounds producing H2O2 with reducing agent – biochemical, NIH compound library profiling, artefact control for MLSCN library redox annotation, primary screen; DTT-dependent redox cycling H2O2, phenol red/HRP absorbance; 100% = 100 µM peroxide control, 0% = buffer; activation, % at 10 µM; actives 0.03% (n = 200,000); AID 878, 2007;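 active = activation of at least 50% relative to the plate's high and low controls in the primary single-dose screen; inactive = activation below 50%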;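 also: compound incubated with DTT at 0.8 mM final as the reducing agent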
Lipid droplet: inhibitors of hepatocyte lipid droplet formation, primary screen, imaging, high-throughput imaging, BODIPY stain | AML12 mouse hepatocytes, oleate lipid droplets | inhibition, % at 6.5 µM | actives 0.4% (n = 240,000);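 active = lipid droplet intensity inhibited by at least 50%, with more than 500 cells counted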
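Material – mouse AML12 hepatocyte cell line, fixed after treatment · Compound dosing – one dose, 6.5 µM compound · Times – compound with oleate, overnight · Measured by – Image-based BODIPY and DAPI two-channel analysis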
MPTP block: mitochondrial permeability transition pore inhibitors, primary screen, biochemical, isolated mouse mitochondria, absorbance; actives 1.4% (n = 360,000); AID 602449, 2012; inhibition, % at 10 µM; Ca2+ swelling absorbance, 30 min;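 active = inhibition of 50% or more, scaled per plate between neutral and stimulator controls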
A number is an active result; i = inactive; nt = no result shown.

SMILES | T cruzi inh | L major viab | DTT redox prof | Lipid droplet | MPTP block
Cn1c(=O)n(C)c2cc([N+](=O)[O-])c(N3CCN(CCO)CC3)cc21 | i | i | i | i | i
CCCCNc1c(-c2ccc(SC3CCCCC3)c(OC)c2)nc2ccc(C)cn12 | nt | nt | nt | nt | i
C/C=C/C=C/C(=O)[C@@H]1[C@@H]([C@]2(C)OC(=O)C(C)=C2O)[C@H]2/C(=C(O)/C=C/C=C/C)C(=O)[C@]1(C)C(=O)C2(C)O (stereo partly specified) | i | nt | nt | i | i
COc1cc(/C=N/NC(=O)c2cc[n+]([O-])cc2)ccc1O | i | nt | nt | i | i
Fc1ccc(-n2cc(CNCCc3ccncc3)c(-c3ccccc3Cl)n2)cc1 | i | 64 | i | i | i
COCCN(CCOC)S(=O)(=O)c1ccc(C(=O)Nc2nc(-c3ccccc3)c(C(=O)c3ccccc3)s2)cc1 | i | i | i | i | i
COc1ccc(C(C(=O)NC2CCCCC2)N(C(=O)CCl)c2ccc(C)cc2)cc1 (stereo unspecified) | i | 91 | i | i | i
Cc1cccc(-c2nsc(SCC(=O)Nc3nccs3)n2)c1 | i | i | i | nt | i
CC(CN1CCN(C)CC1)OC(=O)c1ccc(Cl)cc1 (stereo unspecified) | 59 | i | i | nt | i
O=C(Cc1cccc(NC(=O)C2CCN(C(=O)C3CCC3)CC2)c1)Nc1cccc(C(=O)N2CCCC2)c1 | nt | nt | nt | nt | i
CC1=C(C(=O)Nc2ccccc2)C(c2cccc([N+](=O)[O-])c2)Nc2nc3ccccc3n21 (stereo unspecified) | i | 97.7 | i | i | i
COc1ccc(NC(=S)N2CCN(C/C=C/c3ccccc3)CC2)cc1 | i | 85.6 | i | i | i
CCC(c1nnnn1CCOC)N1CCN(c2nc3ccccc3s2)CC1 (stereo unspecified) | i | i | i | i | i
O=C(c1cn(-c2ccccc2)nc1-c1ccc(F)cc1)N1CCCCC1 | i | 81.3 | nt | i | i
CC1CCCCN1C(=O)N[C@@H](Cc1ccccc1)C(=O)O (stereo partly specified) | i | 51 | i | nt | i
CC1=NN(c2nc(-c3ccc(C)cc3)cs2)C(=O)C1N=Nc1ccccc1O (stereo unspecified) | 55 | 99 | i | i | i
Cn1c(-c2ccccc2)cnc1NCc1ccccc1 | i | nt | nt | i | i
COC(=O)C1=C(N)N(c2ccccc2C(F)(F)F)C2=C(C(=O)CCC2)C1c1ccc2c(c1)OCO2 (stereo unspecified) | 55.9 | i | i | nt | i
Clc1ccc(SCCN2CCNCC2)cc1 | 62.7 | 100.1 | i | i | i
CCOC(=O)C1=C(c2ccccc2)NC(SCC(=O)Nc2ccc(C)cc2)=C(C#N)C1c1ccco1 (stereo unspecified) | 64.8 | i | i | i | i
OCC1(CCCc2ccccc2)CCN(C2CCSCC2)CC1 | i | 84 | i | i | i
COc1ccc(C)cc1NC(=O)CCN1CCN(C/C=C/c2ccccc2)CC1 | i | nt | nt | i | i
COc1ccccc1Oc1c(C)oc2c(CN3CCN(C)CC3)c(O)ccc2c1=O | i | i | i | nt | nt
Cn1c(COc2ccccc2O)[n+](C)c2ccccc21 | i | nt | nt | i | i
COc1cc(C)c(Cl)cc1S(=O)(=O)NCCN1CCOCC1 | i | i | i | i | i
SMILES | T cruzi inh | L major viab | DTT redox prof | Lipid droplet | MPTP block
CN1CCN(c2ccc(NC(=O)c3ccc(-c4ccc(Br)cc4)o3)cc2)CC1 | 58 | 99 | i | i | i
CN1CCN(c2ccc(NC(=O)COc3ccccc3Cl)cc2)CC1 | i | 100 | i | i | i
Cc1oc(C(C)(C)C)c(CN2CCOCC2)c1C(=O)O | i | i | i | i | i
CN(CCNC(=O)c1ccc(CS(=O)(=O)c2ccc(Br)cc2)o1)CCc1ccccc1 | i | nt | nt | i | i
COc1ccc([N+](=O)[O-])cc1N(CC(=O)NCCC1=CCCCC1)S(C)(=O)=O | i | 71 | i | i | i
C(=NNc1ccc2ccccc2n1)c1ccccn1 | nt | nt | nt | nt | i
CC1=C(C(=O)Nc2ccccc2)C(c2ccncc2)C(C#N)=C(SCC(=O)NC2CC2)N1 (stereo unspecified) | i | 73.3 | i | nt | i
CCN(CC)CC#CCC(OC)(c1ccccc1)c1ccccc1 | i | 55 | i | i | i
CC1CCCC(C)N1CC(C)(C)NS(=O)(=O)c1ccc(Cl)cc1 (stereo unspecified) | i | 88 | i | i | i
COc1ccccc1Nc1nnc(SCC(=O)NC(=O)Nc2ccc3c(c2)OCCO3)s1 | i | 56 | i | i | i
CCOc1ccc(S(=O)(=O)N(C(=O)c2ccco2)c2cc3sc(=O)oc3c3ccccc23)cc1 | i | 96.8 | i | i | i
